According to ChEMBL document CHEMBL3351994, “Synthesis and biological evaluation of novel millepachine derivatives as a new class of tubulin polymerization inhibitors” (J Med Chem, 2014):
The source made the active and inactive calls.

Legend:
HepG2 = assay: Antiproliferative activity against human HepG2 cells assessed as inhibition of cell proliferation after 48 hrs by MTT assay; assay type: functional, cell-based
Outline: (§1)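 Cells grown at 37 °C in humidified 5% CO2. K562, C26 and HCT lines in RPMI-1640; other lines in DMEM; both media with 10% FBS, penicillin and streptomycin. 1000 cells/well seeded, incubated overnight, then compound at various doses for 48 h. MTT added for 4 h, formazan dissolved in DMSO, absorbance read at 590 nm. IC50 from dose–response curves, mean ± SEM of at least three independent experiments.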

A-375 = assay: Antiproliferative activity against human A375 cells assessed as inhibition of cell proliferation after 48 hrs by MTT assay; assay type: functional, cell-based; conditions: A-375, 48 h; outline: as §1
K562 = assay: Antiproliferative activity against human K562 cells assessed as inhibition of cell proliferation after 48 hrs by MTT assay; assay type: functional, cell-based; conditions: K562, 48 h; outline: as §1
[1] = Solubility in PBS solution by nephelometry; assay type: physicochemical
Outline: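 Maximum soluble concentration in PBS, determined by nephelometry.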

Tubulin (Homo sapiens) [2] = target: T1, Tubulin (Homo sapiens) (UniProt P68371+Q9H4B7+P0DPH7+P68366+Q13509+Q71U36+P04350+Q3ZCM7+P07437+P68363+Q9BQE3+Q6PEY2+Q13885+Q9BVA1+Q9BUF5); assay: Inhibition of tubulin polymerization in human HepG2 cells assessed as microtubule polymerization alterations at 1 uM after 24 hrs by immunofluorescence assay; assay type: cell-based
Outline: (§2)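 HepG2 cells seeded overnight, then given 1 μM compound or DMSO for 24 h; methanol-fixed, blocked 45 min in 5% BSA/PBS, α-tubulin primary antibody overnight at 4 °C, fluorescent secondary 1 h, DAPI nuclear counterstain; microtubules and spindles imaged by fluorescence microscopy.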

Tubulin (Homo sapiens) [3] = target: T1, Tubulin (Homo sapiens); assay: Inhibition of tubulin polymerization in human HepG2 cells assessed as spindle formation alterations at 1 uM after 24 hrs by immunofluorescence assay; assay type: cell-based; outline: as §2
Tubulin (Homo sapiens) [4] = target: T1, Tubulin (Homo sapiens); assay: Inhibition of tubulin polymerization in human HepG2 cells assessed as abnormal mitotic spindles at 1 uM after 24 hrs by immunofluorescence assay; assay type: cell-based; outline: as §2
Tubulin (Homo sapiens) [5] = target: T1, Tubulin (Homo sapiens); assay: Inhibition of tubulin polymerization in human HepG2 cells assessed as multiple tubulin bundles at 1 uM after 24 hrs by immunofluorescence assay; assay type: cell-based; outline: as §2
Tubulin (Homo sapiens) [6] = target: T1, Tubulin (Homo sapiens); assay: Inhibition of tubulin (unknown origin) polymerization pre-incubated for 5 mins by spectrophotometry; assay type: protein-complex assay
HUVEC [7] = assay: Antivascular activity in HUVECs assessed as inhibition of cell migration incubated for 20 hrs by phase contrast microscopy based wound healing migration assay; assay type: functional; conditions: Homo sapiens
Outline: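 HUVECs grown to confluence in DMEM, then serum-starved for 16 h. Monolayer scratched with a pipet tip and washed with PBS. Serum-free DMEM with vehicle or 50, 100 or 500 nM compound added. Imaged after 20–24 h; migrated cells counted manually and expressed relative to vehicle wells; t-test.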

HUVEC [8] = assay: Antivascular activity in HUVECs assessed as disruption of capillary-like tubes at 50 to 500 nM incubated for 6 hrs by matrigel based tube formation assay; assay type: functional, cell-based; conditions: Homo sapiens
Outline: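 HUVECs (2−4 × 10^4) in DMEM seeded on Matrigel polymerized at 37 °C for 30 min. Treated with 50, 100 or 500 nM compound or vehicle at 37 °C. Capillary networks photographed after 6 h and quantified; significance by t-test.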

[9] = Antiproliferative activity against mouse C26 cells assessed as inhibition of cell proliferation after 48 hrs by MTT assay; assay type: functional, cell-based; conditions: C26, 48 h; outline: as §1
[10] = Antiproliferative activity against human HCT116 cells assessed as inhibition of cell proliferation after 48 hrs by MTT assay; assay type: functional, cell-based; conditions: HCT-116, 48 h
[11] = Antiproliferative activity against human DLD1 cells assessed as inhibition of cell proliferation after 48 hrs by MTT assay; assay type: functional, cell-based; conditions: DLD-1, 48 h; outline: as §1
[12] = Antiproliferative activity against human HCT15 cells assessed as inhibition of cell proliferation after 48 hrs by MTT assay; assay type: functional, cell-based; conditions: HCT-15, 48 h; outline: as §1
NCI-H358 = assay: Antiproliferative activity against human NCI-H358 cells assessed as inhibition of cell proliferation after 48 hrs by MTT assay; assay type: functional, cell-based; conditions: NCI-H358, 48 h; outline: as §1
MCF7 = assay: Antiproliferative activity against human MCF7 cells assessed as inhibition of cell proliferation after 48 hrs by MTT assay; assay type: functional, cell-based; conditions: MCF7, 48 h; outline: as §1
[13] = Antiproliferative activity against human ES2 cells assessed as inhibition of cell proliferation after 48 hrs by MTT assay; assay type: functional, cell-based; conditions: ES-2, 48 h
[14] = Antiproliferative activity against human A2780S cells assessed as inhibition of cell proliferation after 48 hrs by MTT assay; assay type: functional, cell-based; conditions: A2780, 48 h
Outline: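 Cells grown in DMEM with 10% FBS, penicillin/streptomycin at 37 °C, 5% CO2. 1000 cells/well seeded, incubated overnight, then exposed to various doses for 48 h. MTT added for 4 h, formazan dissolved in DMSO, absorbance read at 590 nm. IC50 = concentration inhibiting proliferation by 50%, mean ± SEM of dose–response curves from at least three independent experiments.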

AGS = assay: Antiproliferative activity against human AGS cells assessed as inhibition of cell proliferation after 48 hrs by MTT assay; assay type: functional, cell-based; outline: as §1
U-251 = assay: Antiproliferative activity against human U251 cells assessed as inhibition of cell proliferation after 48 hrs by MTT assay; assay type: functional, cell-based; conditions: U-251, 48 h; outline: as §1
[15] = Toxicity in iv dosed BALB/c mouse; assay type: organism-based; conditions: in vivo
Outline: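 Maximum tolerated dose in BALB/c mice (SPF, 18−22 g, 6−8 weeks, half female and half male). Graded doses given intravenously, n = 4 per dose. Survival and adverse effects recorded every other day after dosing. MTD defined as the largest dose given before one death occurs.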

Row | SMILES | IC50 (HepG2; Homo sapiens, HepG2, 48 h) [nM] | IC50 (A-375) [nM] | IC50 (K562) [nM] | other results
1 | CCC(=O)Nc1cc(/C=C/C(=O)c2ccc(OC)c3c2OC(C)(C)C=C3)ccc1OC | 910 | 920 | 800 | –
2 | COc1ccc(/C=C/C(=O)c2ccc(OC)c3c2OC(C)(C)C=C3)cc1NC(C)=O | 570 | 430 | 700 | –
3 | C=CC(=O)Nc1cc(/C=C/C(=O)c2ccc(OC)c3c2OC(C)(C)C=C3)ccc1OC | 840 | 1120 | 1120 | –
4 | COc1ccc(/C=C/C(=O)c2ccc(OC)c3c2OC(C)(C)C=C3)cc1N.O=C(O)/C=C\C(=O)O | – | – | – | IC50 (HepG2; hepg2): 12 nM; solubility kinetic [1]: 47 µg/mL
5 | CNc1cc(/C=C/C(=O)c2ccc(OC)c3c2OC(C)(C)C=C3)ccc1OC | > 2000 | > 2000 | > 2000 | –
6 | C#CCNc1cc(/C=C/C(=O)c2ccc(OC)c3c2OC(C)(C)C=C3)ccc1OC | 1640 | 1600 | 1580 | –
7 | COc1ccc(/C=C/C(=O)c2ccc(OC)c3c2OC(C)(C)C=C3)cc1N | – | – | – | inhibition (Tubulin (Homo sapiens) [2]): Active; inhibition (Tubulin (Homo sapiens) [3]): Active; inhibition (Tubulin (Homo sapiens) [4]): Active; inhibition (Tubulin (Homo sapiens) [5]): Active; inhibition (Tubulin (Homo sapiens) [6]): Dose-dependent effect; inhibition (HUVEC [7]): Dose-dependent effect; inhibition (HUVEC [8]): Dose-dependent effect
8 | COc1ccc(/C=C/C(=O)c2ccc(OC)c3c2OC(C)(C)C=C3)cc1NS(=O)(=O)c1ccc(C)cc1 | > 2000 | > 2000 | > 2000 | –
9 | COc1ccc(/C=C/C(=O)c2ccc(OC)c3c2OC(C)(C)C=C3)cc1NS(=O)(=O)C1CC1 | 1960 | 1870 | 1580 | –
10 | CCCCC(=O)Nc1cc(/C=C/C(=O)c2ccc(OC)c3c2OC(C)(C)C=C3)ccc1OC | 1300 | 1590 | 1160 | –
11 | COc1ccc(/C=C/C(=O)c2ccc(OC)c3c2OC(C)(C)C=C3)cc1N.CS(=O)(=O)O | – | – | – | IC50 (HepG2; hepg2): 10 nM; solubility kinetic [1]: 50 µg/mL
12 | CCN(CC)c1cc(/C=C/C(=O)c2ccc(OC)c3c2OC(C)(C)C=C3)ccc1OC | > 2000 | > 2000 | > 2000 | –
13 | COc1ccc(/C=C/C(=O)c2ccc(OC)c3c2OC(C)(C)C=C3)cc1NC(=O)C(C)C | 830 | 530 | 570 | –
14 | COc1cc2c(c(OC)c1OC)-c1ccc(OC)c(=O)cc1[C@@H](NC(C)=O)CC2 [COLCHICINE] | 42 | 12 | 16 | IC50 [9]: 344 nM; IC50 [10]: 15 nM; IC50 [11]: 11 nM; IC50 [12]: 16 nM; IC50 (NCI-H358): 4 nM; IC50 (MCF7): 58 nM; IC50 [13]: 18 nM; IC50 [14]: 4 nM; IC50 (AGS): 9 nM; IC50 (U-251): 20 nM
15 | COc1ccc(/C=C/C(=O)c2ccc(OC)c3c2OC(C)(C)C=C3)cc1NCc1ccccc1 | 970 | 790 | 1860 | –
16 | COc1ccc(/C=C/C(=O)c2ccc(OC)c3c2OC(C)(C)C=C3)cc1NC(N)=O | 1640 | 1990 | 1540 | –
17 | COc1ccc(/C=C/C(=O)c2ccc(OC)c3c2OC(C)(C)C=C3)cc1NCCN1CCOCC1 | > 2000 | > 2000 | > 2000 | –
18 | COc1ccc(/C=C/C(=O)c2ccc(OC)c3c2OC(C)(C)C=C3)cc1N(CC=C(C)C)CC=C(C)C | > 2000 | > 2000 | 1500 | –
19 | COc1ccc(/C=C/C(=O)c2ccc(OC)c3c2OC(C)(C)C=C3)cc1N.O=C(O)C(O)C(O)C(=O)O | 11 | – | – | solubility kinetic [1]: 52 µg/mL
20 | COc1ccc(/C=C/C(=O)c2ccc(OC)c3c2OC(C)(C)C=C3)cc1NS(C)(=O)=O | 2000 | 1800 | 1770 | –
21 | COc1ccc(/C=C/C(=O)c2ccc(OC)c3c2OC(C)(C)C=C3)cc1NC(=O)Cc1cccc(C(F)(F)F)c1 | > 2000 | > 2000 | > 2000 | –
22 | COc1ccc(/C=C/C(=O)c2ccc(OC)c3c2OC(C)(C)C=C3)cc1N.O=S(=O)(O)O | – | – | – | solubility kinetic [1]: 58 µg/mL; MTD [15]: 200 mg/kg
23 | COc1ccc(/C=C/C(=O)c2ccc(OC)c3c2OC(C)(C)C=C3)cc1NS(=O)(=O)Cc1ccccc1 | > 2000 | 2000 | > 2000 | –
24 | COc1ccc(/C=C/C(=O)c2ccc(OC)c3c2OC(C)(C)C=C3)cc1NC(=O)[C@@H](C)N | 110 | 360 | 220 | –
25 | COc1ccc(/C=C/C(=O)c2ccc(OC)c3c2OC(C)(C)C=C3)cc1N(Cc1ccccc1)Cc1ccccc1 | > 2000 | > 2000 | 114 | –
26 | COc1ccc(/C=C/C(=O)c2ccc(OC)c3c2OC(C)(C)C=C3)cc1NC(=O)CN | 280 | 700 | 890 | –
